Values after ≈ are worked out from the molar mass of the structure shown.
Legend:
Stromelysin-1 = Stromelysin-1 (Homo sapiens, UniProt P08254); test: Inhibition of MMP3
Procedure, shortened: (§1)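 Catalytic-domain enzyme; 1 µM stock activated with APMA (1 mM, 1 h at 37 °C for MMP-2; 2 mM, 3 h at 37 °C for MMP-3), then diluted to 10 nM in Tris–HCl buffer. Assay used 0.1 nM enzyme and 5 µM fluorogenic substrate Mca-Arg-Pro-Lys-Tyr-Ala-Nva-Trp-Met-Lys(Dnp)-NH2. Inhibitor (≤1% DMSO) preincubated with enzyme 15 min at 37 °C. After substrate, 1 h at 37 °C; fluorescence read at ex 328/em 393 nm. IC50 taken from concentration–response curves as the geometric mean of ≥3 experiments.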

[1] = target: 72 kDa type IV collagenase (Homo sapiens, UniProt P08253); test: Inhibition of MMP2; procedure, shortened: as §1
72 kDa type IV collagenase, sequence (P08253 whole entry): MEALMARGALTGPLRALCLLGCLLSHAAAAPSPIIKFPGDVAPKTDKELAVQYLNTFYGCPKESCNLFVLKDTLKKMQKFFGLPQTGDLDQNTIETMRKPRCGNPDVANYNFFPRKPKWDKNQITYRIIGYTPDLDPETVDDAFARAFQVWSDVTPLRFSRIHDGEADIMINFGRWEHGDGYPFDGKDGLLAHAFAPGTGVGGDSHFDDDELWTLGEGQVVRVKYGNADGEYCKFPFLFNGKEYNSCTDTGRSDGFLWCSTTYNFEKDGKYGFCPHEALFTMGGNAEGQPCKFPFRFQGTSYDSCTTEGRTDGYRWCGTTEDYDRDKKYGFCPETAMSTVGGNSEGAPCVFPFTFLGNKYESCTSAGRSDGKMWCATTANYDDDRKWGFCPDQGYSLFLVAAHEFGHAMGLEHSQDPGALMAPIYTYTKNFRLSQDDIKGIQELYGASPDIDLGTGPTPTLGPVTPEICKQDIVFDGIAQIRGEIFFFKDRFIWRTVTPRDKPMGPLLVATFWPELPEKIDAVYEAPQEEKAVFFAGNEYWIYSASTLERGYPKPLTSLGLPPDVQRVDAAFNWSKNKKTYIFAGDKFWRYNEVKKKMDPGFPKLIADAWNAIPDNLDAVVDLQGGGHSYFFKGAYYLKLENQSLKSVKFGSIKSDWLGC

[2] = Selectivity for MMP3 over MMP2
[3] = Aqueous solubility of the compound; assay type: physicochemical
Procedure, shortened: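 Solubility in aqueous media determined across pH 1, 5, 7, 9 and 11.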

Interstitial collagenase = target: T1, Interstitial collagenase (Homo sapiens, UniProt P03956); test: Inhibition of MMP1
T1 sequence (P03956 whole entry): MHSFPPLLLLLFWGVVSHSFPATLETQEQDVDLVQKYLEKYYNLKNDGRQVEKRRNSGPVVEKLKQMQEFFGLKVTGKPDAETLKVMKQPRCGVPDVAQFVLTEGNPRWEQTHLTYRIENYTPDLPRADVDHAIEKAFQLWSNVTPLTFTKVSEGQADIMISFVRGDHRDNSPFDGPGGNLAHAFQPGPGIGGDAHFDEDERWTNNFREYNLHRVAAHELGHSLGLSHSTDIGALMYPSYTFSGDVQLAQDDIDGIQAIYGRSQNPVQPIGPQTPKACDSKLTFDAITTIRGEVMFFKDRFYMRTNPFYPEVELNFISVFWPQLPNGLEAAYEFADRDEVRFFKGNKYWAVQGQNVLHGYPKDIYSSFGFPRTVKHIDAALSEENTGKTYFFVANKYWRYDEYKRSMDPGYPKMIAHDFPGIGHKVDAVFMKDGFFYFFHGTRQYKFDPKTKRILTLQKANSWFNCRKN

[4] = target: Matrix metalloproteinase-9 (Homo sapiens, UniProt P14780); test: Inhibition of MMP9
Matrix metalloproteinase-9, sequence (P14780 whole entry): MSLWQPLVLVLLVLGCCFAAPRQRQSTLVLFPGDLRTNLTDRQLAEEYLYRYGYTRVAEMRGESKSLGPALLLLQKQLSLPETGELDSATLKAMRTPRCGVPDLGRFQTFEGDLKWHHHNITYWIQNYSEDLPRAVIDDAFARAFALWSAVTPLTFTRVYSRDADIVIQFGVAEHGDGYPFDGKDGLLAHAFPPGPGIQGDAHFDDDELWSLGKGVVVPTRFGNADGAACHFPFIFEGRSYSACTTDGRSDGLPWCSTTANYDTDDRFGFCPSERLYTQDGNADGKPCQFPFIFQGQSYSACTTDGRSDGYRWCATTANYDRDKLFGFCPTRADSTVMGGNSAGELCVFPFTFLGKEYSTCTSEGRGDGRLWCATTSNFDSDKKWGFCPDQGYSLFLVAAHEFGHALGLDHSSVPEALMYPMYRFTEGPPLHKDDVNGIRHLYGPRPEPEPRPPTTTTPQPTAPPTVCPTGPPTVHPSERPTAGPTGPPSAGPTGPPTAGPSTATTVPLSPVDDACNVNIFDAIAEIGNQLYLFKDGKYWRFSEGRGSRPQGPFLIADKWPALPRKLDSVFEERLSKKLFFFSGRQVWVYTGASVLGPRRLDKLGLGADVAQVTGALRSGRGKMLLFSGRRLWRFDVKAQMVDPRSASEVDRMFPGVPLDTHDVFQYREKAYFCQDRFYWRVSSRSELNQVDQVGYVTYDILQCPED

[5] = target: Matrix metalloproteinase-14 (Homo sapiens, UniProt P50281); test: Inhibition of MMP14
Collagenase 3 = Collagenase 3 (Homo sapiens, UniProt P45452); test: Inhibition of MMP13

Stromelysin-1, sequence (P08254 whole entry): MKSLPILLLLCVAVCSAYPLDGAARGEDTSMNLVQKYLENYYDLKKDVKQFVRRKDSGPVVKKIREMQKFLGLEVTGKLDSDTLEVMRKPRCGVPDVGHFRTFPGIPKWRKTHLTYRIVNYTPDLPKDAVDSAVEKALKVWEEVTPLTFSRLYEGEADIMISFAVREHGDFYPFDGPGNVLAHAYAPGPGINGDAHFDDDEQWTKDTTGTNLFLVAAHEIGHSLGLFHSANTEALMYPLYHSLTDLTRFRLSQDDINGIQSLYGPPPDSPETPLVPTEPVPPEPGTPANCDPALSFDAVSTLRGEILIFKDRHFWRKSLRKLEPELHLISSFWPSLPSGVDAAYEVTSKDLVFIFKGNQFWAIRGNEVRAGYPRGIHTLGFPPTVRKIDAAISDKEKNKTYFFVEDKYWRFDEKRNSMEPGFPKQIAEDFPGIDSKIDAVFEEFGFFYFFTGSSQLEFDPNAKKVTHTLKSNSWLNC

Row | SMILES | IC50 (Stromelysin-1) [nM] | IC50 [1] [nM] | also measured
1 | Cc1cc(C2CCN(S(=O)(=O)C(C)(C)C(=O)NO)CC2)ccc1-c1cccc(OCCO)n1 | 1 | 529 | IC50 (Interstitial collagenase): 14000 nM; IC50 [4]: 2420 nM; IC50 [5]: 20100 nM; solubility [3]: 1 µg/mL (≈ 2.09 µM)
2 | Cc1cc(C2CCN(S(=O)(=O)C(C)(C)C(=O)NO)CC2)ccc1-c1cccc(OCCN)c1 | 0.4 | 188 | –
3 | COC[C@@H](NC(=O)[C@@H](NC(=O)[C@H](CCCc1ccc(-c2ccccc2)c(C)c1)CC(=O)O)C(C)(C)C)c1ccccc1 | 23 | – | IC50 (Interstitial collagenase): > 100000 nM; IC50 [4]: 30400 nM; IC50 (Collagenase 3): 2300 nM; IC50 [5]: 66900 nM
4 | CN(CCCc1ccc(-c2ccccc2)cc1)S(=O)(=O)CC(=O)NO | 174 | – | Selectivity ratio [2]: < 2
5 | O=C(CS(=O)(=O)N1CCC(c2ccc(Oc3ccccc3)cc2)CC1)NO | 205 | – | Selectivity ratio [2]: < 2
6 | CN(CCc1ccc(-c2ccccc2)cc1)S(=O)(=O)CC(=O)NO | 164 | – | Selectivity ratio [2]: < 2
7 | COCCOc1cccc(-c2ccc(C3CCN(S(=O)(=O)C(C)(C)C(=O)NO)CC3)cc2C)c1 | 3 | 853 | –
8 | Cc1cc(C2CCN(S(=O)(=O)C(C)(C)C(=O)NO)CC2)ccc1-c1cccc(OCCN(C)C)c1 | 1 | 534 | –
9 | O=C(CS(=O)(=O)N1CCC(c2ccc(-c3ccccc3)cc2)CC1)NO | – | – | Selectivity ratio [2]: < 2
10 | O=C(CS(=O)(=O)N1CC(Oc2ccc(-c3ccccc3)cc2)C1)NO | 84 | – | Selectivity ratio [2]: < 2
11 | Cc1cc(C2CCN(S(=O)(=O)C(C)(C)C(=O)NO)CC2)ccc1-c1cccc(OCCO)c1 | 1 | 262 | IC50 (Interstitial collagenase): 3230 nM; IC50 [4]: 406 nM; IC50 [5]: 1710 nM; solubility [3]: 1 µg/mL (≈ 2.1 µM)
12 | CCOc1cccc(-c2ccc(C3CCN(S(=O)(=O)C(C)(C)C(=O)NO)CC3)cc2C)c1 | 2 | 457 | –
13 | CN(Cc1ccc(-c2ccccc2)cc1)S(=O)(=O)CC(=O)NO | 378 | – | Selectivity ratio [2]: < 2
14 | CNCCOc1cccc(-c2ccc(C3CCN(S(=O)(=O)C(C)(C)C(=O)NO)CC3)cc2C)c1 | 0.3 | 196 | –

Second part, led by results:

Row | IC50 (Stromelysin-1) [nM] | IC50 [1] [nM] | SMILES | also measured
15 | 51 | 173 | Cc1cc(C2=CCN(S(=O)(=O)CC(=O)NO)CC2)ccc1-c1cccc(OC(F)(F)F)c1 | –
16 | 6 | 9 | O=C(CS(=O)(=O)N1CC=C(c2ccc(-c3ccccc3)cc2)CC1)NO | Selectivity ratio [2]: < 2
17 | 4 | 998 | CCOc1cccc(-c2ccc(C3=CCN(S(=O)(=O)CC(=O)NO)CC3)cc2C)c1 | solubility [3]: < 1 µg/mL
18 | 55 | 620 | O=C(CS(=O)(=O)N1CC=C(c2ccc(-c3ccccc3)c(Cl)c2)CC1)NO | –
19 | 31 | 1210 | CCc1cccc(-c2ccc(C3=CCN(S(=O)(=O)CC(=O)NO)CC3)cc2C)c1 | –
20 | 420 | 4380 | CCc1cc(C2=CCN(S(=O)(=O)CC(=O)NO)CC2)ccc1-c1ccccc1 | –
21 | 3 | 17 | O=C(CS(=O)(=O)N1CC=C(c2ccc(-c3ccccc3)c(F)c2)CC1)NO | –
22 | 5 | 222 | COc1cccc(-c2ccc(C3=CCN(S(=O)(=O)CC(=O)NO)CC3)cc2C)c1 | –
23 | 3 | 196 | COCc1cccc(-c2ccc(C3=CCN(S(=O)(=O)CC(=O)NO)CC3)cc2C)c1 | –
24 | 960 | 3080 | O=C(CS(=O)(=O)N1CC=C(c2ccc(-c3ccccc3)c(C(F)(F)F)c2)CC1)NO | –
25 | 161 | – | O=C(CS(=O)(=O)N1CC(c2ccc(-c3ccccc3)cc2)C1)NO | Selectivity ratio [2]: < 2
26 | 4 | 776 | Cc1cccc(-c2ccc(C3=CCN(S(=O)(=O)CC(=O)NO)CC3)cc2C)c1 | –
27 | – | 320 | Cc1cc(C2=CCN(S(=O)(=O)CC(=O)NO)CC2)ccc1-c1ccccc1 | –
